# Test results reported in ChEMBL document CHEMBL5724801, “EUbOPEN Chemogenomics Library - Multiplex” (2024).
# Where “and” joins values, the source holds several entries; their conditions need not be identical. Identical values can stand only once.
# Test system: Fibroblast
# Test: Multiplex assay against human fibroblast
# Format: toxicity, cell-based
# How it was run: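 Hoechst33342, BioTracker Green Microtubule Cytoskeleton Dye, MitoTracker Red and Annexin V Alexa Fluor 680 were added to live cells at seeding, and imaging on a CQ1 microscope at 37°C and 5% CO2 followed compound addition. Gating by CellPathfinder machine learning separated cells into Hoechst high-intensity objects or normal cells, then normal cells into healthy, pyknosed or fragmented nuclei, then pyknosed cells into mitotic or apoptotic. Per cents of healthy-nucleus cells are reported for the tubulin, mitochondrial-mass and membrane-permeability phenotypes.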
# [1] = 12 h, 1 µM, compound concentration 1 uM
# [2] = 12 h, 10 µM, compound concentration 10 uM
# [3] = 24 h, 1 µM, compound concentration 1 uM
# [4] = 24 h, 10 µM, compound concentration 10 uM
# [5] = 48 h, 1 µM, compound concentration 1 uM
# [6] = 48 h, 10 µM, compound concentration 10 uM
structure (smiles),measurement,setting,value
CC(N)C1CCC(C(=O)Nc2ccncc2)CC1 (stereo unspecified),Population Fragmented Nuclei (%),[1],12.67% and 4.31%
same,Population Healthy Nuclei (%),[1],64.25% and 88.36%
same,Population Hoechst High Intensity Objects (%),[1],0%
same,Population Membrane Permeable-Phenotype (%),[1],2.82% and 2.93%
same,Population Mitochondria Different-Phenotype (%),[1],7.75% and 8.29%
same,Population Mitotic Cells (%),[1],94.12% and 82.35%
same,Population Normal (%),[1],100%
same,Population Tubulin-Different-Phenotype (%),[1],11.27% and 12.2%
same,Total Cell Count,[1],221 and 232
same,Population Apoptotic (%),[2],19.3% and 38.89%
same,Population Fragmented Nuclei (%),[2],9.18% and 4.02%
same,Population Healthy Nuclei (%),[2],63.29% and 85.63%
same,Population Hoechst High Intensity Objects (%),[2],0%
same,Population Membrane Permeable-Phenotype (%),[2],3.05% and 0%
same,Population Mitochondria Different-Phenotype (%),[2],10.69% and 10.07%
same,Population Mitotic Cells (%),[2],80.7% and 61.11%
same,Population Normal (%),[2],100%
same,Population Pyknosed Nuclei (%),[2],27.54% and 10.34%
same,Population Tubulin-Different-Phenotype (%),[2],10.69% and 8.05%
same,Total Cell Count,[2],207 and 174
same,Population Apoptotic (%),[3],11.11% and 33.33%
same,Population Fragmented Nuclei (%),[3],6.64% and 2.82%
same,Population Healthy Nuclei (%),[3],78.42% and 89.92%
same,Population Hoechst High Intensity Objects (%),[3],0%
same,Population Membrane Permeable-Phenotype (%),[3],4.23% and 2.69%
same,Population Mitochondria Different-Phenotype (%),[3],0.53% and 5.83%
same,Population Mitotic Cells (%),[3],88.89% and 66.67%
same,Population Normal (%),[3],100%
same,Population Pyknosed Nuclei (%),[3],14.94% and 7.26%
same,Population Tubulin-Different-Phenotype (%),[3],7.41% and 11.66%
same,Total Cell Count,[3],241 and 248
same,Population Apoptotic (%),[4],18.18% and 44.44%
same,Population Fragmented Nuclei (%),[4],6.51% and 6.08%
same,Population Healthy Nuclei (%),[4],78.14% and 88.95%
same,Population Hoechst High Intensity Objects (%),[4],0%
same,Population Membrane Permeable-Phenotype (%),[4],2.38% and 0%
same,Population Mitochondria Different-Phenotype (%),[4],4.76% and 8.07%
same,Population Mitotic Cells (%),[4],81.82% and 55.56%
same,Population Normal (%),[4],100%
same,Population Tubulin-Different-Phenotype (%),[4],13.69% and 11.8%
same,Total Cell Count,[4],215 and 181
same,Population Apoptotic (%),[5],30.77% and 83.33%
same,Population Fragmented Nuclei (%),[5],11.15% and 6.02%
same,Population Healthy Nuclei (%),[5],83.85% and 91.57%
same,Population Hoechst High Intensity Objects (%),[5],0%
same,Population Membrane Permeable-Phenotype (%),[5],0.92% and 3.07%
same,Population Normal (%),[5],100%
same,Population Pyknosed Nuclei (%),[5],5% and 2.41%
same,Population Tubulin-Different-Phenotype (%),[5],3.21% and 10.09%
same,Total Cell Count,[5],260 and 249
same,Population Apoptotic (%),[6],50% and 33.33%
same,Population Fragmented Nuclei (%),[6],10.31% and 6.56%
same,Population Healthy Nuclei (%),[6],86.64% and 90.16%
same,Population Hoechst High Intensity Objects (%),[6],0%
same,Population Membrane Permeable-Phenotype (%),[6],0.44% and 0.61%
same,Population Mitotic Cells (%),[6],50% and 66.67%
same,Population Normal (%),[6],100%
same,Population Pyknosed Nuclei (%),[6],3.05% and 3.28%
same,Population Tubulin-Different-Phenotype (%),[6],3.08% and 11.52%
same,Total Cell Count,[6],262 and 183
CC[C@@H](C)Nc1nc(C)nc2c(-c3ccc(OC)nc3C)c(C)nn12 [PEXACERFONT],Population Apoptotic (%),[1],40% and 25%
same,Population Fragmented Nuclei (%),[1],12% and 32%
same,Population Healthy Nuclei (%),[1],66% and 44%
same,Population Hoechst High Intensity Objects (%),[1],1% and 2%
same,Population Mitochondria Different-Phenotype (%),[1],4%
same,Population Mitotic Cells (%),[1],60% and 75%
same,Population Normal (%),[1],98% and 97%
same,Population Pyknosed Nuclei (%),[1],20% and 24%
same,Population Tubulin-Different-Phenotype (%),[1],35% and 65%
same,Total Cell Count,[1],147 and 103
same,Population Apoptotic (%),[2],43% and 38%
same,Population Fragmented Nuclei (%),[2],15% and 21%
same,Population Healthy Nuclei (%),[2],55% and 40%
same,Population Hoechst High Intensity Objects (%),[2],2% and 8%
same,Population Membrane Permeable-Phenotype (%),[2],0% and 7%
same,Population Mitochondria Different-Phenotype (%),[2],19% and 9%
same,Population Mitotic Cells (%),[2],56% and 61%
same,Population Normal (%),[2],97% and 91%
same,Population Pyknosed Nuclei (%),[2],29% and 38%
same,Population Tubulin-Different-Phenotype (%),[2],62% and 68%
same,Total Cell Count,[2],143 and 147
same,Population Apoptotic (%),[3],52% and 47%
same,Population Fragmented Nuclei (%),[3],16% and 35%
same,Population Healthy Nuclei (%),[3],70% and 42%
same,Population Hoechst High Intensity Objects (%),[3],1% and 3%
same,Population Membrane Permeable-Phenotype (%),[3],0% and 20%
same,Population Mitochondria Different-Phenotype (%),[3],3% and 2%
same,Population Mitotic Cells (%),[3],47% and 52%
same,Population Normal (%),[3],98% and 96%
same,Population Pyknosed Nuclei (%),[3],13% and 22%
same,Population Tubulin-Different-Phenotype (%),[3],38% and 61%
same,Total Cell Count,[3],157 and 108
same,Population Apoptotic (%),[4],37% and 38%
same,Population Fragmented Nuclei (%),[4],16% and 18%
same,Population Healthy Nuclei (%),[4],56% and 47%
same,Population Hoechst High Intensity Objects (%),[4],1% and 7%
same,Population Mitochondria Different-Phenotype (%),[4],10% and 6%
same,Population Mitotic Cells (%),[4],62% and 61%
same,Population Normal (%),[4],98% and 92%
same,Population Pyknosed Nuclei (%),[4],27% and 33%
same,Population Tubulin-Different-Phenotype (%),[4],68% and 76%
same,Total Cell Count,[4],139 and 143
same,Population Apoptotic (%),[5],54% and 25%
same,Population Fragmented Nuclei (%),[5],15% and 40%
same,Population Healthy Nuclei (%),[5],69% and 45%
same,Population Hoechst High Intensity Objects (%),[5],8% and 1%
same,Population Mitochondria Different-Phenotype (%),[5],0% and 4%
same,Population Mitotic Cells (%),[5],45% and 75%
same,Population Normal (%),[5],91% and 98%
same,Population Pyknosed Nuclei (%),[5],15% and 14%
same,Population Tubulin-Different-Phenotype (%),[5],30% and 52%
same,Total Cell Count,[5],160 and 113
same,Population Apoptotic (%),[6],87% and 52%
same,Population Fragmented Nuclei (%),[6],23% and 32%
same,Population Healthy Nuclei (%),[6],53% and 50%
same,Population Hoechst High Intensity Objects (%),[6],3% and 4%
same,Population Membrane Permeable-Phenotype (%),[6],0% and 12%
same,Population Mitochondria Different-Phenotype (%),[6],14% and 9%
same,Population Normal (%),[6],96% and 95%
same,Population Pyknosed Nuclei (%),[6],22% and 16%
same,Population Tubulin-Different-Phenotype (%),[6],62% and 76%
same,Total Cell Count,[6],144 and 134
O=C(NCC(=O)N1CC[C@H](N[C@H]2CC[C@@](O)(c3ccc(-c4ncccn4)cn3)CC2)C1)c1cccc(C(F)(F)F)c1 [PF-4136309],Population Apoptotic (%),[1],53% and 22%
same,Population Fragmented Nuclei (%),[1],13% and 25%
same,Population Healthy Nuclei (%),[1],63% and 52%
same,Population Hoechst High Intensity Objects (%),[1],2% and 5%
same,Population Mitochondria Different-Phenotype (%),[1],4% and 7%
same,Population Mitotic Cells (%),[1],46% and 77%
same,Population Normal (%),[1],97% and 94%
same,Population Pyknosed Nuclei (%),[1],23% and 21%
same,Population Tubulin-Different-Phenotype (%),[1],28% and 60%
same,Total Cell Count,[1],142 and 152
same,Population Apoptotic (%),[2],60% and 25%
same,Population Fragmented Nuclei (%),[2],18% and 24%
same,Population Healthy Nuclei (%),[2],69% and 52%
same,Population Hoechst High Intensity Objects (%),[2],2% and 5%
same,Population Membrane Permeable-Phenotype (%),[2],0% and 4%
same,Population Mitochondria Different-Phenotype (%),[2],11% and 6%
same,Population Mitotic Cells (%),[2],40% and 75%
same,Population Normal (%),[2],97% and 94%
same,Population Pyknosed Nuclei (%),[2],12% and 23%
same,Population Tubulin-Different-Phenotype (%),[2],46% and 44%
same,Total Cell Count,[2],210 and 128
same,Population Apoptotic (%),[3],61% and 45%
same,Population Fragmented Nuclei (%),[3],14% and 33%
same,Population Healthy Nuclei (%),[3],60% and 52%
same,Population Hoechst High Intensity Objects (%),[3],2% and 4%
same,Population Mitochondria Different-Phenotype (%),[3],4% and 1%
same,Population Mitotic Cells (%),[3],38% and 55%
same,Population Normal (%),[3],97% and 95%
same,Population Pyknosed Nuclei (%),[3],25% and 14%
same,Population Tubulin-Different-Phenotype (%),[3],32% and 52%
same,Total Cell Count,[3],139 and 148
same,Population Apoptotic (%),[4],36% and 30%
same,Population Fragmented Nuclei (%),[4],15% and 29%
same,Population Healthy Nuclei (%),[4],72% and 48%
same,Population Hoechst High Intensity Objects (%),[4],3% and 2%
same,Population Membrane Permeable-Phenotype (%),[4],0% and 6%
same,Population Mitochondria Different-Phenotype (%),[4],10% and 4%
same,Population Mitotic Cells (%),[4],63% and 70%
same,Population Normal (%),[4],96% and 97%
same,Population Pyknosed Nuclei (%),[4],11% and 22%
same,Population Tubulin-Different-Phenotype (%),[4],34% and 52%
same,Total Cell Count,[4],203 and 139
same,Population Apoptotic (%),[5],58% and 50%
same,Population Fragmented Nuclei (%),[5],26% and 36%
same,Population Healthy Nuclei (%),[5],49%
same,Population Hoechst High Intensity Objects (%),[5],2% and 4%
same,Population Membrane Permeable-Phenotype (%),[5],2% and 7%
same,Population Mitochondria Different-Phenotype (%),[5],2% and 4%
same,Population Mitotic Cells (%),[5],41% and 50%
same,Population Normal (%),[5],97% and 95%
same,Population Pyknosed Nuclei (%),[5],24% and 13%
same,Population Tubulin-Different-Phenotype (%),[5],27% and 46%
same,Total Cell Count,[5],149 and 137
same,Population Apoptotic (%),[6],47% and 63%
same,Population Fragmented Nuclei (%),[6],18% and 31%
same,Population Healthy Nuclei (%),[6],72% and 52%
same,Population Hoechst High Intensity Objects (%),[6],6%
same,Population Membrane Permeable-Phenotype (%),[6],0% and 6%
same,Population Mitochondria Different-Phenotype (%),[6],15% and 6%
same,Population Mitotic Cells (%),[6],52% and 36%
same,Population Normal (%),[6],93%
same,Population Pyknosed Nuclei (%),[6],9% and 15%
same,Population Tubulin-Different-Phenotype (%),[6],47% and 54%
same,Total Cell Count,[6],195 and 129
